Active and inactive are the calls of the source. The calls are words filed in the database; no cut-off is given here.
How the values were obtained:
[1] = Cytotoxicity against CD138-positive BMNC isolated from multiple myeloma patient assessed as cell viability at 20 uM; format: functional; conditions: Homo sapiens, read-out: Activity
In short: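 Bone marrow mononuclear cells were isolated by Ficoll-Paque separation from 6 myeloma patient aspirates, cultured, and treated with compound. Cells were stained for CD138 and Annexin V, and the decrease in CD138+ (myeloma) and CD138- (non-myeloma) populations was reported.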

[2] = biological target: T1, Tyrosine-protein kinase JAK3 (Homo sapiens) (UniProt P52333); assay: Inhibition of JAK3 JH1 domain (unknown origin) assessed as residual activity at 5 uM relative to control
T1 sequence (whole entry): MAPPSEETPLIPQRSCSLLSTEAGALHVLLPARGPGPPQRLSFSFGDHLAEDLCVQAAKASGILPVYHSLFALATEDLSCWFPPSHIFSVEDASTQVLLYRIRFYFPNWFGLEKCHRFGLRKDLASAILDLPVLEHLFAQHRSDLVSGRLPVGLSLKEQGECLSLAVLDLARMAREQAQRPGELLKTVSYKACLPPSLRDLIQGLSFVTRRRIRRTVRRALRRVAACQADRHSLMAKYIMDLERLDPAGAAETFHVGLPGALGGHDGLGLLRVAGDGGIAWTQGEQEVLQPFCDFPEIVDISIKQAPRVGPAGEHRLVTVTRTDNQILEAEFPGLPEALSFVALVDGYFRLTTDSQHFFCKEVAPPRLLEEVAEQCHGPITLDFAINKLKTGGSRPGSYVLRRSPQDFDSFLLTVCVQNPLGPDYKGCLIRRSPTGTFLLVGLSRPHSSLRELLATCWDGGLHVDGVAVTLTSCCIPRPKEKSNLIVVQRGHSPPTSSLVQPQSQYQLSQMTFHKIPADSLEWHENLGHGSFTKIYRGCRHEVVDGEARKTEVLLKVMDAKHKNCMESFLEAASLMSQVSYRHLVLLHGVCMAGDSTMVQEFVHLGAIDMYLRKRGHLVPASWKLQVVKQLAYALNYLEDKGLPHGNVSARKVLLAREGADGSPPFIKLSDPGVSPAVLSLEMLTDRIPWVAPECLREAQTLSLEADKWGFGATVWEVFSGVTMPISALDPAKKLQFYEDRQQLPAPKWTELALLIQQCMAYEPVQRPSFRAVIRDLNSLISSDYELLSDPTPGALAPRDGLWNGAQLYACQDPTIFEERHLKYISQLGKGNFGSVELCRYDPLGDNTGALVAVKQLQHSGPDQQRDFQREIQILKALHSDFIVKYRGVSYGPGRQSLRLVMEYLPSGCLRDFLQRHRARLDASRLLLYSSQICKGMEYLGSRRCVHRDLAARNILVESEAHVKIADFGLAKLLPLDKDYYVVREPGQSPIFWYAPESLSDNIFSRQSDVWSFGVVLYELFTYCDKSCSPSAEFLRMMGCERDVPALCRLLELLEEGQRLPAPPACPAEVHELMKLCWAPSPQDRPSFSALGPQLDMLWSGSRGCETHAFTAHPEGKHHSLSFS
In short: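 Kinase profiling used a KinomeScan at 5 µM across 132 kinases, including 37 with SH2 domains.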

XG6 = assay: Induction of apoptosis in human XG6 cells at 10 to 20 uM by annexin V/propidium iodide staining-based flow cytometric analysis; format: functional, cell-based
In short: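 Apoptosis was measured by flow cytometry of Annexin V and propidium iodide staining. Viable, early apoptotic and late apoptotic cells were scored by quadrant, with time points at 24 and 48 h.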

Activity [2]: 84%
SMILES: Cc1ccc(S(=O)(=O)N(CC(=O)N(Cc2ccc(C3CCCCC3)cc2)c2ccc(C(=O)O)c(O)c2)Cc2ccccc2C(F)(F)F)cc1
viability at 20 µM [1]: > 50%
Activity (XG6): Active

Source: ChEMBL document CHEMBL2429859, “Inhibiting aberrant signal transducer and activator of transcription protein activation with tetrapodal, small molecule Src homology 2 domain binders: promising agents against multiple myeloma” (J Med Chem, 2013)
